Laboratory results from ChEMBL document CHEMBL5046273, “Development of a Novel, Small-Molecule Brain-Penetrant Histone Deacetylase Inhibitor That Enhances Spatial Memory Formation in Mice” (J Med Chem, 2022).
Active and inactive are the calls of the source. The rule behind the calls is not given here.

Assays:
[1] = target: T1, Histone deacetylase 2 (Homo sapiens, UniProt Q92769); assay: Inhibition of recombinant human full-length HDAC2 incubated for 10 mins by Glo-luminescence assay
In short: (§1)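 Compounds were serially diluted and incubated with enzyme for 10 min. HDAC-Glo I/II substrate/developer was then added, and luminescence read after 40 min at 23 °C. IC50 from four-parameter fits from two independent titrations, mean ± SD.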

[2] = target: T1, Histone deacetylase 2; assay: Inhibition of recombinant human full-length HDAC2 preincubated for 20 mins with DTT followed by enzyme addition and measured after 10 mins by Glo-luminescence assay; in short: as §1
[3] = system: DU-145; assay: Cytotoxicity against human DU-145 cells assessed as reduction in cell viability at 0.00125 to 100 uM incubated for 48 hrs by MTT assay; type: functional, cell-based; settings: dose 0.00125-100 µM
In short: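 DU145 cells in DMEM with 10% FBS were seeded at 14 000 cells/well and allowed to adhere for 24 h. Test agents were diluted from 10 mM DMSO stocks (100, 50, 25 µM; 10, 5, 1.25 nM) and applied in triplicate for 48 h at 37 °C, 5% CO2, with DMSO as vehicle. Read-out was 250 µg/mL MTT for 4 h, DMSO solubilization, and A570 with 690 nm reference. Values normalized to DMSO.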

T1 sequence (Q92769 whole entry): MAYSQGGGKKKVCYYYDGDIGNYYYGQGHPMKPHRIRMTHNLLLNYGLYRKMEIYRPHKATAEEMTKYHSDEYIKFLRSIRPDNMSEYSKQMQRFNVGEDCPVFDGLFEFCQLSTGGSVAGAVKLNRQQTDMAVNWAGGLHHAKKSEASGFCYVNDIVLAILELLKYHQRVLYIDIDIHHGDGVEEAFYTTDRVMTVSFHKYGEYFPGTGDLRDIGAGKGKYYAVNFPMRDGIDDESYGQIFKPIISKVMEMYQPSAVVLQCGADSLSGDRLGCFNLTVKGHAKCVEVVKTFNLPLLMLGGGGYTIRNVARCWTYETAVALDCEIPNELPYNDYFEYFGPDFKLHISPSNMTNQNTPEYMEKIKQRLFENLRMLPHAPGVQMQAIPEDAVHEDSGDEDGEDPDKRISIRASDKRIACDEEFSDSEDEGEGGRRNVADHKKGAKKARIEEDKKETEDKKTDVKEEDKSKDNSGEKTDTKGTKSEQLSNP

O=C(CC(O)/C=C/CCSSCC/C=C/C(O)CC(=O)Nc1ccccc1)Nc1ccccc1 (stereo not drawn)
IC50 [1]: 105 µM
IC50 [2]: 25 µM
Activity [3]: inactive
